The source of these data is ChEMBL document CHEMBL6153131, “Rational Design and Optimization of a Potent IDO1 Proteolysis Targeting Chimera (PROTAC)” (J Med Chem, 2025).

The target of data set [1] is T1, Protein cereblon/Indoleamine 2,3-dioxygenase 1 (Homo sapiens, UniProt P14902+Q96SW2). The data set can be described thus: PROTAC activity at CRBN/IDO1 in human U87 cells assessed as induction of IDO1 degradation at 50 to 100 nM pretreated with compound for 24 hrs followed by compound washout and measured upto 48 hrs by Western blotting analysis. It is filed as cell-based. To be noted: dose 50-100 nM. In short, it runs like this: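 U87 cells given a 24 h PROTAC pulse, then cultured without compound for up to 48 h after washout. IDO1 assessed by Western blot.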
Target sequence in this assay (P14902 whole entry, looked up): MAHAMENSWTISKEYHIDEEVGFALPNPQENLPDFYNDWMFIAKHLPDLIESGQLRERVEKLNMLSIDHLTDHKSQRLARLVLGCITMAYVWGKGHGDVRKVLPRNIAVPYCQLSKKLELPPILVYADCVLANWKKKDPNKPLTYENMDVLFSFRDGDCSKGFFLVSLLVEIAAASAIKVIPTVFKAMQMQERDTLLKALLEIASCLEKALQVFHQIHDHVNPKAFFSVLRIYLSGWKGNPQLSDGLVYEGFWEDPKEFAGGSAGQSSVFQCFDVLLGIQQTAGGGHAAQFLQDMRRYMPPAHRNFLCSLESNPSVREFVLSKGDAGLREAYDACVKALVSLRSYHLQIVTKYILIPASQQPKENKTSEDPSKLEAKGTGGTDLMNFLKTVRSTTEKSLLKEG
Target sequence in this assay (Q96SW2 whole entry, looked up): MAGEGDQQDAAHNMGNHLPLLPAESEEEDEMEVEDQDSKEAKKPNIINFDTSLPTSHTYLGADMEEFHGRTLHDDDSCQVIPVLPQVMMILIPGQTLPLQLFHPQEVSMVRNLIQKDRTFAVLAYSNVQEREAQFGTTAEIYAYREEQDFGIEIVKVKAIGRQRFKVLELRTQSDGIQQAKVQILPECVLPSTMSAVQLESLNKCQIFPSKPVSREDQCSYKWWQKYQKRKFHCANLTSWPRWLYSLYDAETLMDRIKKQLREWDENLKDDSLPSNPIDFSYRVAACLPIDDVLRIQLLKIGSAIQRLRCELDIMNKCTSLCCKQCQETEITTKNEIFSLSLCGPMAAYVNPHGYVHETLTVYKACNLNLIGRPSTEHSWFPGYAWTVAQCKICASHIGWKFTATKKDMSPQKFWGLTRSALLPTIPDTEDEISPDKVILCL
(In general: In western blotting, separated proteins are transferred to a membrane and probed.)

Data set [2] is described as follows: Cmax in female C57BL/6J mouse brain at 50 mg/kg, ip by LC-MS/MS analysis. The class given is ADME, organism-based.
Data set [3] concerns the target T1, Protein cereblon/Indoleamine 2,3-dioxygenase 1. Kind of data set: PROTAC activity at CRBN/IDO1 in human MDA-MB-231 cells assessed as induction of IDO1 degradation pretreated with IFN-gamma for 24 hrs followed by compound addition and measured after 24 hrs by Western blotting analysis. The class given is cell-based. To be noted: dose 50-100 nM. In short, it runs like this:
(§1)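 Cells had IDO1 induced with IFNγ, then were treated at the indicated concentrations for 24 h. Lines: PDX-6 and PDX-38 adult GBM PDX cells, U87 overexpressing GFP-fused IDO1, PC-3, KNS42, MDA-MB-231, SW-1990 and SKOV-3. Lysates probed for IDO1 and GAPDH by Western blot; representative of 3 separate replicates.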
Target sequence in this assay (P14902 whole entry, looked up): as the sequence (P14902 whole entry, looked up) above
Target sequence in this assay (Q96SW2 whole entry, looked up): as the sequence (Q96SW2 whole entry, looked up) above

The target is the same in data set [4]. The data set can be described thus: PROTAC activity at CRBN/IDO1 in human U87 cells assessed as induction of IDO1 degradation at 100 nM pretreated with IFN-gamma for 24 hrs followed by compound addition and measured after 24 hrs in presence of NU223618 by Western blotting analysis. It is filed as cell-based.
Target sequence in this assay (P14902 whole entry, looked up): as the sequence (P14902 whole entry, looked up) above
Target sequence in this assay (Q96SW2 whole entry, looked up): as the sequence (Q96SW2 whole entry, looked up) above
For data set [5] the target is unchanged. Kind of data set: PROTAC activity at CRBN/IDO1 in human GBM43 cell assessed as induction of IDO1 degradation pretreated with IFN-gamma for 24 hrs followed by compound addition and measured after 24 hrs by Western blot analysis. The class given is cell-based. In a few lines:
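GBM43 cells treated for 24 h across an extended dose range. IDO1 Western blot, IFN-γ-induced IDO1 normalized to untreated; DC50 from n = 3 independent experiments.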
Target sequence in this assay (P14902 whole entry): as the sequence (P14902 whole entry, looked up) above
Target sequence in this assay (Q96SW2 whole entry): as the sequence (Q96SW2 whole entry, looked up) above

Data set [6] has the same target. The data set can be described thus: PROTAC activity at CRBN/IDO1 in human U87 cells assessed as induction of IDO1 degradation at 100 nM at 1 uM pretreated with IFN-gamma for 24 hrs followed by compound addition and measured after 24 hrs in presence of pomalidomide by Western blotting analysis. The class given is cell-based.
Target sequence in this assay (P14902 whole entry, looked up): as the sequence (P14902 whole entry, looked up) above
Target sequence in this assay (Q96SW2 whole entry, looked up): as the sequence (Q96SW2 whole entry, looked up) above
Data set [7] in a line: Half life in female C57BL/6J mouse brain at 50 mg/kg, ip by LC-MS/MS analysis. The class given is ADME, organism-based.
Data set [8] deals with T1, Protein cereblon/Indoleamine 2,3-dioxygenase 1. Kind of data set: PROTAC activity at CRBN/IDO1 in human KNS-42 cells assessed as induction of IDO1 degradation pretreated with IFN-gamma for 24 hrs followed by compound addition and measured after 24 hrs by Western blotting analysis. Particulars: dose 50-100 nM. It is filed as cell-based. In a few lines: as §1
Target sequence in this assay (P14902 whole entry, looked up): as the sequence (P14902 whole entry, looked up) above
Target sequence in this assay (Q96SW2 whole entry, looked up): as the sequence (Q96SW2 whole entry, looked up) above
Data set [9] shares this target. The data set can be described thus: PROTAC activity at CRBN/IDO1 in human GBM43 cell assessed as induction of IDO1 degradation at 10 uM pretreated with IFN-gamma for 24 hrs followed by compound addition and measured after 24 hrs by Western blotting analysis (reference value: 100%). It is filed as cell-based. In a few lines: (§2)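 GBM43 patient-derived cells given an extended dose range of PROTAC for 24 h. Protein analysed by Western blot for IDO1, and IFNγ-induced IDO1 normalised to untreated samples. n = 3 independent experiments; data as mean ± SEM.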
Target sequence in this assay (P14902 whole entry, looked up): as the sequence (P14902 whole entry, looked up) above
Target sequence in this assay (Q96SW2 whole entry, looked up): as the sequence (Q96SW2 whole entry, looked up) above

In another data set the test system is PC-3. Kind of data set: Inhibition of kynurenine production in human PC-3 cells pretreated with IFN-gamma for 24 hrs followed by compound addition and measured after 24 hrs by Ehrlich's reagent based analysis. It is filed as functional, cell-based. Particulars: dose 50-100 nM.
The test system of another data set is MDA-MB-231. Kind of data set: Inhibition of kynurenine production in human MDA-MB-231 cells pretreated with IFN-gamma for 24 hrs followed by compound addition and measured after 24 hrs by Ehrlich's reagent based analysis. The class given is functional, cell-based. Particulars: dose 50-100 nM.
The target in data set [10] is T1, Protein cereblon/Indoleamine 2,3-dioxygenase 1. Kind of data set: PROTAC activity at CRBN/IDO1 in human PDX-6 cells assessed as induction of IDO1 degradation pretreated with IFN-gamma for 24 hrs followed by compound addition and measured after 24 hrs by Western blotting analysis. It is filed as cell-based. Particulars: dose 50-100 nM. In a few lines: as §1
Data set [11] shares this target. The data set can be described thus: PROTAC activity at CRBN/IDO1 in human U87 cells assessed as induction of IDO1 degradation by measuring remaining activity at 25 nM pretreated with IFN-gamma for 24 hrs followed by compound addition and measured after 24 hrs by Western blotting analysis (reference value: 100%). The class given is cell-based.
For data set [12] the target is unchanged. The data set can be described thus: PROTAC activity at CRBN/IDO1 in human U87 cells assessed as induction of IDO1 degradation by measuring remaining activity at 0.001 uM pretreated with IFN-gamma for 24 hrs followed by compound addition and measured after 24 hrs by Western blotting analysis (reference value: 100%). It is filed as cell-based. In short, it runs like this: (§3)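 U87 cells given an extended dose range of PROTAC for 24 h, then Western blot for IDO1. IFNγ-induced IDO1 levels normalised to untreated samples. n = 3 independent experiments; mean ± SEM.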

Data set [13] shares this target. Kind of data set: PROTAC activity at CRBN/IDO1 in human U87 cells assessed as induction of IDO1 degradation by measuring remaining activity at 0.003 uM incubated for 24 hrs by Western blotting analysis (reference value: 100%). It is filed as cell-based.
Data set [14] shares this target. The data set can be described thus: PROTAC activity at CRBN/IDO1 in human GBM43 cell assessed as induction of IDO1 degradation at 0.01 uM pretreated with IFN-gamma for 24 hrs followed by compound addition and measured after 24 hrs by Western blotting analysis (reference value: 100%). It is filed as cell-based. In a few lines: as §2
For data set [15] the target is unchanged. The data set can be described thus: PROTAC activity at CRBN/IDO1 in human U87 cells assessed as induction of IDO1 degradation at 100 nM at 0.5 uM pretreated with IFN-gamma for 24 hrs followed by compound addition and measured after 24 hrs in presence of MLN4924 by Western blotting analysis. The class given is cell-based.
Another data set has as its system SK-OV-3. Kind of data set: Inhibition of kynurenine production in human SK-OV-3 cells pretreated with IFN-gamma for 24 hrs followed by compound addition and measured after 24 hrs by Ehrlich's reagent based analysis. It is filed as functional, cell-based. To be noted: dose 50-100 nM.
The next data set relates to PDX-38. The data set can be described thus: Inhibition of kynurenine production in human PDX-38 cells pretreated with IFN-gamma for 24 hrs followed by compound addition and measured after 24 hrs by Ehrlich's reagent based analysis. The class given is functional, cell-based. Particulars: dose 50-100 nM.
For data set [16], the target named is T1, Protein cereblon/Indoleamine 2,3-dioxygenase 1. The data set can be described thus: PROTAC activity at CRBN/IDO1 in human SK-OV-3 cells assessed as induction of IDO1 degradation pretreated with IFN-gamma for 24 hrs followed by compound addition and measured after 24 hrs by Western blotting analysis. The class given is cell-based. To be noted: dose 50-100 nM. In short, it runs like this: as §1

Data set [17] shares this target. The data set can be described thus: PROTAC activity at CRBN/IDO1 in human GBM43 cell assessed as induction of IDO1 degradation at 3 uM pretreated with IFN-gamma for 24 hrs followed by compound addition and measured after 24 hrs by Western blotting analysis (reference value: 100%). It is filed as cell-based. In short, it runs like this:
as §2

Data set [18] concerns the target Indoleamine 2,3-dioxygenase 1 (Homo sapiens) (UniProt P14902). The data set can be described thus: Binding affinity to 6His-tagged recombinant IDO1 (unknown origin) assessed as binary complex formation by measuring half life by Biolayer Interferometry assay. (In BLI a coated tip is dipped into the sample, and binding shifts an interference pattern.)
Data set [19] deals with T1, Protein cereblon/Indoleamine 2,3-dioxygenase 1. The data set can be described thus: PROTAC activity at CRBN/IDO1 in human GBM43 cell assessed as induction of IDO1 degradation at 1 uM pretreated with IFN-gamma for 24 hrs followed by compound addition and measured after 24 hrs by Western blotting analysis (reference value: 100%). It is filed as cell-based. In short, it runs like this: as §2

The target is the same in data set [20]. Kind of data set: PROTAC activity at CRBN/IDO1 in human U87 cells assessed as induction of IDO1 degradation by measuring remaining activity at 0.03 uM pretreated with IFN-gamma for 24 hrs followed by compound addition and measured after 24 hrs by Western blotting analysis (reference value: 100%). It is filed as cell-based. In short, it runs like this: as §3

Active and inactive are the calls of the source.

Chain of Indoleamine 2,3-dioxygenase 1 (Homo sapiens) (P14902 whole entry, looked up): as the sequence (P14902 whole entry, looked up) above

The Cmax is the peak of the concentration-time curve. For orientation: DC50 means the concentration at which degradation of the target reaches its halfway point. The term half-life denotes the time needed for the level to fall by half in the phase considered. High values mean slow loss, low ones fast loss. Consider `C[C@@H](C(=O)Nc1cccc(OC2CCN(C(=O)CN3CCC(N4CCN(c5ccc6c(c5)C(=O)N(C5CCC(=O)NC5=O)C6=O)CC4)CC3)CC2)c1)[C@H]1CC[C@@H](c2ccnc3ccc(F)cc32)CC1` (some centres undefined), for which the result in [1] was Active. In data set [2], the maximum concentration (Cmax) was determined as 100 nM. The Activity result is “Dose-dependent-effect” in data set [3]; “Dose-dependent-effect” in [8]; 87% in data set [9]; “Dose-dependent-effect” in data set [10]; 35% in [11]; 83% in data set [12]. Further, the Activity in data set [13] was 71%; in data set [14] it was 61%; in [16] it was “Dose-dependent-effect”; in data set [17] it was 77%; in data set [19], 47%; in data set [20], 27%. Moreover, the result in [4], in data set [6] and in data set [15] was inactive. For the same compound, the DC50 in data set [5] was 11.8 nM. Also, in data set [7], the half-life is 11.8 h. Also, the inhibition result with PC-3, in the data set on MDA-MB-231, with SK-OV-3 and in the data set with PDX-38 was “Dose-dependent-effect” each time. For the same compound, the T1/2 in data set [18] is 38.6 s.
